# Results: ChEMBL document CHEMBL4831479, “Discovery of Novel Thiophene-arylamide Derivatives as DprE1 Inhibitors with Potent Antimycobacterial Activities” (J Med Chem, 2021)
# Columns and labels:
# Type in all cases: functional
# Conditions in all cases: variant bovis BCG, 168 h, time 7 day
# [1] = test system: Mycobacterium tuberculosis; test: Antibacterial activity against Mycobacterium bovis BCG transfected with pMV261:Mt-dprE1 assessed as bacterial growth inhibition incubated for 7 days by resazurin assay
# Outline: (§1)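 M. bovis BCG Pasteur carrying pMV261 (constitutive expression) with Mt-dprE1, Mt-dprE2 or empty vector; MIC after 7 days' exposure to compound, viability read as endogenous reductase conversion of resazurin to resorufin. INH used as control.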
# [2] = test system: Mycobacterium tuberculosis; test: Antibacterial activity against Mycobacterium bovis BCG transfected with pMV261:Mt-dprE2 assessed as bacterial growth inhibition incubated for 7 days by resazurin assay; outline: as §1
# [3] = test system: Mycobacterium tuberculosis; test: Antibacterial activity against wild type Mycobacterium bovis BCG assessed as bacterial growth inhibition incubated for 7 days by resazurin assay; outline: as §1
SMILES,MIC [1] [µg/mL],MIC [2] [µg/mL],MIC [3] [µg/mL]
CCOC(=O)NC(=O)c1ccsc1NC(=O)c1nc2ccccc2s1,15.4,–,–
COC(=O)NC(=O)c1ccsc1NC(=O)c1ccc(C(=O)N2CCCCC2)c(F)c1,> 1.98,0.25,–
O=C(Nc1sccc1C(=O)Nc1nccc(C(F)(F)F)n1)c1ccc(C(=O)N2CCCCC2)cc1,12.8,1.6,1.6
CCOC(=O)NC(=O)c1ccsc1NC(=O)c1ccc(C(=O)N2CCCCC2)c(F)c1,> 0.51,–,0.064
COC(=O)NC(=O)c1ccsc1NC(=O)c1ccc(C(=O)N2CCCCC2)cc1,12.2,1.52,0.76
CCOC(=O)NC(=O)c1ccsc1NC(=O)c1ccc(C(=O)N2CCCCC2)cc1,> 1.28,0.32,0.32
CCOC(=O)NC(=O)c1ccsc1NC(=O)c1ccc(C(=O)N2CCCCC2)s1,8.96,0.56,0.28
